Results as given in ChEMBL document CHEMBL3102776, “Synthesis and biological evaluation of farnesylthiosalicylamides as potential anti-tumor agents” (Bioorg Med Chem, 2014).
≈ marks a conversion by molar mass, not a printed value. Calls of active or inactive are those of the source. The calls are words filed in the database; no cut-off is given here.

Assays:
SK-OV-3 = test: Cytotoxicity against human SKOV3 cells after 48 hrs by MTT assay; assay type: functional, cell-based; conditions: SK-OV-3, 48 h
Summary of the method: (§1)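 Cells seeded at 10⁴ per well in DMEM with 10% FBS and grown overnight. Compound at a range of concentrations for 48 h, in triplicate. MTT (5 mg mL⁻¹ stock) added for the last 4 h, formazan dissolved in DMSO, absorbance read at 570 nm. Percent inhibition used to derive IC50. Values are mean ± SEM of at least three independent experiments.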

[1] = Cytotoxicity against human PANC1 cells after 48 hrs by MTT assay; assay type: functional, cell-based; conditions: PANC-1, 48 h; summary of the method: as §1
[2] = Cytotoxicity against human H460 cells after 48 hrs by MTT assay; assay type: functional, cell-based; conditions: NCI-H460, 48 h; summary of the method: as §1
MCF7 = test: Cytotoxicity against human MCF7 cells after 48 hrs by MTT assay; assay type: functional, cell-based; conditions: MCF7, 48 h; summary of the method: as §1
SMMC-7721 [3] = test: Cytotoxicity against human SMMC7721 cells after 48 hrs by MTT assay; assay type: functional, cell-based; conditions: SMMC-7721, 48 h; summary of the method: as §1
[4] = Cytotoxicity against human SGC7901 cells after 48 hrs by MTT assay; assay type: functional, cell-based; conditions: SGC-7901, 48 h; summary of the method: as §1
EJ = test: Cytotoxicity against human EJ cells after 48 hrs by MTT assay; assay type: functional, cell-based; summary of the method: as §1
SMMC-7721 [5] = test: Induction of apoptosis in human SMMC7721 cells assessed as early apoptotic cells at 12 uM after 48 hrs by annexin V-FITC/propidium iodide staining-based flow cytometry (reference value: 3.87%); assay type: functional
SMMC-7721 [6] = test: Inhibition of Ras in human SMMC7721 cells assessed as reduction in phosphorylated ERK1 level at 12 uM after 8 hrs by immunoblotting analysis; assay type: cell-based
Summary of the method: (§2)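 SMMC-7721 cells at 1.5 × 10⁵/mL treated with 3.0, 6.0 or 12 µmol/L compound or vehicle for 8 h. Cells lysed, 50 µg protein per lane run on 12% SDS–PAGE gels. Blots probed for total and phospho-ERK1/2 (Thr202/Tyr204), total and phospho-Akt (Ser473), and β-actin. Densitometry relative to β-actin. Means ± SEM of three experiments.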

SMMC-7721 [7] = test: Induction of apoptosis in human SMMC7721 cells assessed as viable cells at 12 uM after 48 hrs by annexin V-FITC/propidium iodide staining-based flow cytometry (reference value: 93.81%); assay type: functional; conditions: SMMC-7721, 48 h, read-out: Activity
[8] = Lipophilicity, log P of the compound in 10% PEG400 aqueous solution; assay type: physicochemical
SMMC-7721 [9] = test: Induction of apoptosis in human SMMC7721 cells assessed as late apoptotic cells at 12 uM after 48 hrs by annexin V-FITC/propidium iodide staining-based flow cytometry (reference value: 1.55%); assay type: functional
SMMC-7721 [10] = test: Inhibition of Ras in human SMMC7721 cells assessed as reduction in phosphorylated Akt level at 12 uM after 8 hrs by immunoblotting analysis; assay type: cell-based; summary of the method: as §2
SMMC-7721 [11] = test: Inhibition of Ras in human SMMC7721 cells assessed as reduction in phosphorylated ERK2 level at 12 uM after 8 hrs by immunoblotting analysis; assay type: cell-based; summary of the method: as §2
[12] = Aqueous solubility of the compound in 10% PEG400 aqueous solution after 24 hrs by HPLC analysis; assay type: physicochemical
Summary of the method: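 Roughly 20.0 mg of solid in 5 mL of 10% PEG400 in water. Sonicated 10 min, then stirred 24 h at 25 °C in a water bath. Centrifuged 10 min at 10,000 rpm and the supernatant passed through a microporous membrane. Concentration measured by HPLC against a standard curve.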

SMMC-7721 [13] = test: Induction of apoptosis in human SMMC7721 cells assessed as necrotic cells at 12 uM after 48 hrs by annexin V-FITC/propidium iodide staining-based flow cytometry (reference value: 0.77%); assay type: functional

## CNC(=O)c1cc(Oc2ccc(NC(=O)Nc3ccc(Cl)c(C(F)(F)F)c3)cc2)ccn1 [SORAFENIB]
SK-OV-3
  IC50: 9.25 µM
[1]
  IC50: 12.3 µM
[2]
  IC50: 10.8 µM
MCF7
  IC50: 9.12 µM
SMMC-7721 [3]
  IC50: 18.7 µM
[4]
  IC50: 11.5 µM
EJ
  IC50: 22.9 µM

## CC(C)=CCC/C(C)=C/CC/C(C)=C/CSc1ccccc1C(=O)NCCOCCNC(=O)c1ccccc1SC/C=C(\C)CC/C=C(\C)CCC=C(C)C
SK-OV-3
  IC50: 34.4 µM
[1]
  IC50: 29.8 µM
[2]
  IC50: 43.5 µM
MCF7
  IC50: 30 µM
SMMC-7721 [3]
  IC50: 29 µM
[4]
  IC50: 43.8 µM
EJ
  IC50: 27.8 µM

## CC(C)=CCC/C(C)=C/CC/C(C)=C/CSc1ccccc1C(=O)N1CCNCC1
SK-OV-3
  IC50: > 50 µM
[1]
  IC50: 22.5 µM
[2]
  IC50: 26.3 µM
MCF7
  IC50: 34.1 µM
SMMC-7721 [3]
  IC50: 32.4 µM
[4]
  IC50: 25.7 µM
EJ
  IC50: 27.5 µM

## CC(C)=CCC/C(C)=C/CC/C(C)=C/CSc1ccccc1C(=O)NCCCCCCN
SK-OV-3
  IC50: 7.66 µM
[1]
  IC50: 8.69 µM
[2]
  IC50: 7.52 µM
MCF7
  IC50: 8.01 µM
SMMC-7721 [3]
  IC50: 7.93 µM
[4]
  IC50: 7.87 µM
EJ
  IC50: 10.1 µM

## CC(C)=CCC/C(C)=C/CC/C(C)=C/CSc1ccccc1C(=O)NCCCCN
SK-OV-3
  IC50: 7.8 µM
[1]
  IC50: 10.5 µM
[2]
  IC50: 12.5 µM
MCF7
  IC50: 11.2 µM
SMMC-7721 [3]
  IC50: 15 µM
[4]
  IC50: 11.2 µM
EJ
  IC50: 13.1 µM

## CC(C)=CCC/C(C)=C/CC/C(C)=C/CSc1ccccc1C(=O)O [SALIRASIB]
SK-OV-3
  IC50: 51.2 µM
SMMC-7721 [5]
  Activity: 13.49%
[1]
  IC50: 53.6 µM
[2]
  IC50: 49.2 µM
MCF7
  IC50: 49.1 µM
SMMC-7721 [6]
  Activity: Active
SMMC-7721 [3]
  IC50: 69.7 µM
SMMC-7721 [7]
  viability at 12 µM: 80.4%
[8]
  logP: 6.32
[4]
  IC50: 41.3 µM
SMMC-7721 [9]
  Activity: 5.87%
EJ
  IC50: 47.6 µM
SMMC-7721 [10]
  Activity: Active
SMMC-7721 [11]
  Activity: Active
[12]
  solubility at 24 h: 3650 µg/mL (≈ 10.2 mM)
SMMC-7721 [13]
  Activity: 0.21%

## CC(C)=CCC/C(C)=C/CC/C(C)=C/CSc1ccccc1C(=O)NCCN
SK-OV-3
  IC50: 31.6 µM
[1]
  IC50: > 50 µM
[2]
  IC50: 36 µM
MCF7
  IC50: 28.7 µM
SMMC-7721 [3]
  IC50: 25.2 µM
[4]
  IC50: 33.8 µM
EJ
  IC50: > 50 µM

## CC(C)=CCC/C(C)=C/CC/C(C)=C/CSc1ccccc1C(=O)NCCCCCCNC(=O)c1ccccc1SC/C=C(\C)CC/C=C(\C)CCC=C(C)C
SK-OV-3
  IC50: > 50 µM
[1]
  IC50: > 50 µM
[2]
  IC50: > 50 µM
MCF7
  IC50: 40.6 µM
SMMC-7721 [3]
  IC50: > 50 µM
[4]
  IC50: > 50 µM
EJ
  IC50: 43.9 µM
